Compound activity: PubChem, Broad Institute
HIF activator: HIF pathway transcriptional activators, primary screen, cell-based, U2OS HRE-luciferase, luminescence | AID 1910, 2009 | U2OS HRE-luciferase reporter; normalized: DMSO 0%, desferrioxamine 100% | activation, % at 7.5 µM (by protocol) | 0.32% of 300,000 active;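 active = mean activation of at least 10% of the iron chelator positive control signal, with at least half of replicates also reaching 10%; inconclusive = mean and replicate majority disagree about reaching 10%; inactive = mean and most replicates under 10%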
HSF1 activator: HSF-1 activators, primary screen, NIH3T3-HGL cells, MG132 stress, luminescence, single point | NIH3T3-HGL HSF-1 luciferase reporter, 8 h; 100% = twice DMSO control signal | activation, % at 9 µM | 1.7% of 300,000 active | AID 504408, 2011;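 active = mean replicate activation of at least 50% with a set share of replicates each reaching 50%; inconclusive = only one of those two conditions met; inactive = mean below 50% and too few replicates reaching it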
HSF1 inh: HSF1 inhibitors in luciferase reporter cells, primary screen, cell-based, NIH3T3, luminescence; activity change, negative = inhibition, % at 7.5 µM (by protocol); 0.77% of 300,000 active; NIH3T3-HGL HSE-luciferase, MG132-induced, luminescence 8 h; stronger effect = lower value; AID 2098, 2009;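 active = more than half of replicate wells show activity change below -50%, luminescence cut by over half; inconclusive = some wells, but at most half, below -50%; inactive = no replicate well below -50%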;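 also: luciferase reports HSF-1 transcriptional activity via heat shock element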
T cruzi inh: inhibitors of intracellular T. cruzi growth, primary screen, luminescence, NIH3T3 host cells; inhibition, % (test concentration not listed); AID 1885, 2009; T. cruzi beta-gal in NIH3T3, 90 h; 1.4% of 300,000 active;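 active = mean inhibition across valid replicates above about 55%, limit read from the data; inconclusive = mean below that limit but half or more replicates reach it; inactive = mean below it, under half of replicates reach it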;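 also: signal also drops with host cell toxicity which is not excluded here; higher percent means less beta-gal luminescence so fewer parasites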
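Incubation – ≥90 h infection period, 3 h prior cell attachment · System – NIH/3T3 fibroblasts plus reporter T. cruzi · Doses – compound pinned at 50 nL/well, DMSO · Read-out basis – percent inhibition of parasite-derived β-gal signal · Signal – luminescent β-galactosidase signal after 60 min lysis · Also added – 5000 T. cruzi trypomastigotes/well · Medium – Low-serum DMEM with 2% FBS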
Calb FLC: C. albicans growth inhibition with fluconazole, primary screen, CaCi-2 strain, Alamar Blue fluorescence. 0.57% of 300,000 active. C. albicans CaCi-2 (fluconazole-resistant clinical isolate) + fluconazole, 48 h. growth inhibition, % (test concentration not listed);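 active = growth inhibition above about 58% in most replicates, limit read from the data, passing the limit was not always enough; inconclusive = exactly half the replicates above a set limit; inactive = most replicates below a set limit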;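 also: all wells also contain fluconazole at 8 µg/ml as a sub-toxic cotreatment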
Large screens that a line does not name were inactive. The list is not random: actives were taken first. Their share in the collection is about 4.4%.

Cc1ccsc1C(=O)N/N=C/c1ccc2c(c1)OCO2	HSF1 activator 52
CCCCCCc1ccc(-c2ncc(N)cn2)cc1	HSF1 activator 51
N#C/C(=C\c1ccc(-c2cccc([N+](=O)[O-])c2)o1)C(=O)Nc1nc(-c2cccs2)cs1	none
O=C(OCC(=O)N1CCN(c2ccccc2)CC1)c1ccccc1[N+](=O)[O-]	none
CCOc1ccc(CN(C)CC(=O)Nc2cc(OC)c([N+](=O)[O-])cc2C)cc1	T cruzi inh 59
Cc1cccc(C(=O)Nc2ccc(C(=O)/C=C/c3cccnc3)cc2)c1	HSF1 activator 163
CC1(C)CC(=O)C(N=Nc2ccc(OC(F)F)cc2)=C(O)C1	HSF1 inh -56.1
Cc1ccc(-n2[nH]c(C)c(/C=C3/C=Nc4ccccc43)c2=O)cc1C	none
O=C(Nc1ccccc1N1CCCC1)c1ccc([N+](=O)[O-])cc1Cl	T cruzi inh 56.5
Cc1ccc(C(C)C)c(OCc2nn(CC(=O)c3ccc(OC(F)F)cc3)c3[n+]2CCCCC3)c1	T cruzi inh inconclusive, Calb FLC 90
COc1cc2c(cc1NC(=O)COC(=O)[C@@H](NS(=O)(=O)c1ccccc1)C(C)C)oc1ccccc12	HSF1 activator 90
O=c1[nH]c(=O)c2cc([N+](=O)[O-])cc([N+](=O)[O-])c2[nH]1	T cruzi inh 71.8
Cc1nc(Sc2ccc(Br)cc2)c(C#N)c(C)c1[N+](=O)[O-]	HSF1 activator 128
COC(=O)C(CSCc1ccccc1)NC(=O)CSc1nc(N)cc(=O)[nH]1 (stereo unspecified)	none
O=C(N=C1N=C2C=CC=CN2Cc2ccccc21)c1ccc(S(=O)(=O)N2CCCC2)cc1	none
COc1ccc(C(=O)NCc2nnc(SCC(=O)c3ccc(F)cc3)n2C)cc1OC	none
Nc1c2c(nc3sc4c(c13)CCCC4)-c1ccccc1CC2	none
CN(C)c1ccc(CNc2ncnc3sccc23)cc1	Calb FLC 85
Cc1cc(C)n(-c2nc(Nc3ccccc3C(F)(F)F)nc(-n3nc(C)cc3C)n2)n1	T cruzi inh inconclusive
Cc1cc(-c2cccc(Br)c2)c(C#N)c(N)n1	none (no result: HIF activator, HSF1 activator, HSF1 inh, T cruzi inh)
O=C(NCCN1CCCCC1)/C(=C/c1ccco1)NC(=O)c1ccccc1	none
COc1ccc(/C=N/NC(=O)c2nc(-c3ccccc3)n(-c3ccccc3)n2)c(O)c1	HIF activator 19.5
COc1ccc(-c2oc3ccc(-c4cc(OC)c(OC)c(OC)c4)cc3c2C#Cc2ccsc2)cc1	none
COc1ccc(O)c(/C=N/NC(=O)c2ccc(OCc3cccc(Br)c3)cc2)c1	HIF activator 15.7, T cruzi inh 72.7, Calb FLC 62.5
O=[N+]([O-])c1ccc(O)c(/C=N/n2c(-c3ccccc3)n[nH]c2=S)c1	none
Cc1ccc(C(=O)Cn2nnc(-c3ccccc3-n3cnnn3)n2)cc1	HSF1 activator 73
CCCc1nnc(NC(=O)C23CC4CC(CC(C4)C2)C3)s1	none
O=C(OCC(=O)N1CCc2ccccc21)c1cccnc1	none
CCN1CCN(c2ccc(NC(=O)CCc3c(C)nc4c(-c5ccc(F)cc5)c(C)nn4c3C)cc2)CC1	T cruzi inh 64, Calb FLC inconclusive
CC(=O)c1ccc(OCCCC(=O)Nc2cccc(-c3nn[nH]n3)c2)cc1	none
CC(=O)N1CCC2(CC1)NC(=O)N(c1ccccc1)N2	HSF1 activator 59
O=C(/C=C/Nc1ccc(F)c(F)c1)c1cccs1	none
O=C(CCl)Nc1ccccc1C(=O)Nc1ccc2c(c1)OCO2	none
CCCC(O)(CCC)C(=O)NNc1ccc(C)cc1	Calb FLC 111
Cc1ccc2nc(NC(=O)CSc3nncc(=O)n3N)sc2c1	none
CC1CCN(CC(O)COCCC23CC4CC(CC(C4)C2)C3)CC1 (stereo unspecified)	T cruzi inh 61
COc1cccc(-c2nc(-c3ccc4c(c3)-c3ccccc3S4(=O)=O)c(-c3ccccc3)[nH]2)c1OC	none
CC(C)NC(=O)CN1CCC(c2ccccc2)C(O)C1 (stereo unspecified)	none
CCN(CC)c1ccc(/C=C/c2ccc3ccc(OC)cc3[n+]2CC)cc1	T cruzi inh 61, Calb FLC 105
O=C(N/N=C/c1cc(Cl)cc([N+](=O)[O-])c1O)NC12CC3CC(CC(C3)C1)C2	none
Cc1c(Cl)ccc2c1NC(=O)[C@]21N[C@@H](CCC(N)=O)[C@H]2C(=O)N(c3ccc(F)cc3)C(=O)[C@H]21	none
